ChEMBL document CHEMBL1135652, “Novel soluble cationic trans-diaminedichloroplatinum(II) complexes that are active against cisplatin resistant ovarian cancer cell lines” (J Med Chem, 2002)
Several values for one entry are separate records, joined by “and”; a condition that tells them apart may be missing. Equal entries are not always repeated.

Experiments:
A2780 = experiment: cytotoxicity against A2780 cells incubated for 24 hr in MTT assay.; format: functional, cell-based, Homo sapiens
In short: (§1)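 Cisplatin-sensitive/resistant ovarian cancer line pairs; platinum complexes dissolved in 10 mM NaClO4 in water (1 mg/mL stock, fresh), added to cultures at final 0–200 μM for 24 h. Survival by MTT, absorbance at 520 nm; IC50 (concentration giving 50% cell killing) taken from % survival vs concentration curves. Quadruplicate experiments.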

CH1 [1] = experiment: cytotoxicity against CH1cisR cells incubated for 24 hr in MTT assay; format: functional, cell-based, Homo sapiens; in short: as §1
41M [2] = experiment: cytotoxicity against 41McisR cells incubated for 24 hr in MTT assay; format: functional, cell-based, Homo sapiens; in short: as §1
A2780cisR [3] = experiment: cytotoxicity against A2780cisR cells incubated for 24 hr in MTT assay; format: functional, cell-based, Homo sapiens; in short: as §1
41M [4] = experiment: cytotoxicity against 41M cells incubated for 24 hr in MTT assay.; format: functional, cell-based, Homo sapiens; in short: as §1
CH1 [5] = experiment: cytotoxicity against CH1 cells incubated for 24 hr in MTT assay.; format: functional, cell-based, Homo sapiens; in short: as §1
A2780cisR [6] = experiment: Resistant factor was measured as […]; format: functional, cell-based
[7] = Resistant factor was measured as IC50 CH1/ IC50 CH1cisR; format: functional
[8] = Resistant factor was measured as IC50 41M/ IC50 41McisR; format: functional

Substance | IC50 (A2780) | IC50 (CH1 [1]) | IC50 (41M [2]) | IC50 (A2780cisR [3]) | IC50 (41M [4]) | IC50 (CH1 [5]) | RF (A2780cisR [6]) | RF [7] | RF [8]
CISPLATIN [listing 1 of 2 here] | 2.2 µM | 23 µM | 107 µM | 38 µM | 26 µM | 6 µM |  |  | 
CISPLATIN [listing 2 of 2 here] |  |  |  |  |  |  | 17.3 | 3.8 | 4.1
TRANSPLATIN | > 200 µM | > 200 µM | > 200 µM | > 200 µM | > 200 µM | > 200 µM |  |  | 
trans-ptcl2(IPA)(pz) [listing 1 of 2 here] | 14 µM | 50 µM | 122 µM | 30 µM | 38 µM | 10 µM |  |  | 
trans-ptcl2(IPA)(pz) [listing 2 of 2 here] |  |  |  |  |  |  | 2.1 | 5 | 3.2
trans-ptcl2(NH3)(pz) [listing 1 of 2 here] | 5 µM and 10 µM | 34 µM and 56 µM | 155 µM and 112 µM | 44 µM and 25 µM | 52 µM and 46 µM | 12 µM and 28 µM |  |  | 
trans-ptcl2(NH3)(pz) [listing 2 of 2 here] |  |  |  |  |  |  |  | 2.8 and 2 | 3 and 2.4
trans-ptcl2(n-butyl amine)(pz) [listing 1 of 2 here] | 16 µM | 19 µM | 48 µM | 28 µM | 32 µM | 17 µM |  |  | 
trans-ptcl2(n-butyl amine)(pz) [listing 2 of 2 here] |  |  |  |  |  |  | 1.8 | 1.1 | 1.5
trans-ptcl2(picoline)(pz) [listing 1 of 2 here] | 10 µM | 42 µM | 147 µM | 24 µM | 45 µM | 16 µM |  |  | 
trans-ptcl2(picoline)(pz) [listing 2 of 2 here] |  |  |  |  |  |  | 2.4 | 2.6 | 3.3
trans-ptcl2(pip)(pz) [listing 1 of 2 here] | 18 µM | 85 µM | 118 µM | 64 µM | 37 µM | 22 µM |  |  | 
trans-ptcl2(pip)(pz) [listing 2 of 2 here] |  |  |  |  |  |  | 3.6 | 3.9 | 3.2
